Laboratory results from ChEMBL document CHEMBL1208775, “Synthesis and vasodilative activity of tanshinone IIA derivatives” (Bioorg Med Chem Lett, 2010).

Legend:
Thoracic aorta [1] = assay: Vasodilatory activity in Wistar rat endothelium-intact thoracic aorta assessed as inhibition of norepinephrine-induced contraction at 100 uM after 20 mins by organ-bath technique; assay type: functional
Outline: (§1)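 Rat aortic rings in Krebs-Henseleit solution, equilibrated 2 h at 1.5 g basal tension with bath changes every 20 min. Endothelium taken as intact when acetylcholine (1 × 10^-5 mmol) relaxed norepinephrine-precontracted rings by more than 80%. Rings were precontracted with norepinephrine bitartrate (1 × 10^-6 mM) before compound addition. Response is expressed as percent of maximal control norepinephrine contraction. Mean ± SEM, paired t-test.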

Thoracic aorta [2] = assay: Vasodilatory activity in Wistar rat endothelium-intact thoracic aorta assessed as inhibition of norepinephrine-induced contraction after 20 mins by organ-bath technique; assay type: functional, tissue-based; outline: as §1

| IC50 (Thoracic aorta [2]) [µM] | Compound | inhibition at 100 µM (Thoracic aorta [1]) [%] | inhibition (Thoracic aorta [2]) |
| --- | --- | --- | --- |
|  | Cc1c(C(c2ccccc2Cl)c2oc3c(c2C)C(=O)C(=O)c2c-3ccc3c2CCCC3(C)C)oc2c1C(=O)C(=O)c1c-2ccc2c1CCCC2(C)C | -29.2 |  |
| 130 | COc1cc(C(c2oc3c(c2C)C(=O)C(=O)c2c-3ccc3c2CCCC3(C)C)c2oc3c(c2C)C(=O)C(=O)c2c-3ccc3c2CCCC3(C)C)ccc1O | 42.8 | Dose-dependent effect |
|  | COc1ccc(C(c2oc3c(c2C)C(=O)C(=O)c2c-3ccc3c2CCCC3(C)C)c2oc3c(c2C)C(=O)C(=O)c2c-3ccc3c2CCCC3(C)C)cc1 | 11 |  |
|  | Cc1c(C(c2cccc([N+](=O)[O-])c2)c2oc3c(c2C)C(=O)C(=O)c2c-3ccc3c2CCCC3(C)C)oc2c1C(=O)C(=O)c1c-2ccc2c1CCCC2(C)C | 18.8 |  |
|  | Cc1c(C(c2ccccc2)c2oc3c(c2C)C(=O)C(=O)c2c-3ccc3c2CCCC3(C)C)oc2c1C(=O)C(=O)c1c-2ccc2c1CCCC2(C)C | 2.95 |  |
|  | Cc1c(C(c2ccc([N+](=O)[O-])cc2)c2oc3c(c2C)C(=O)C(=O)c2c-3ccc3c2CCCC3(C)C)oc2c1C(=O)C(=O)c1c-2ccc2c1CCCC2(C)C | 11.4 |  |
|  | Cc1c(C(c2ccc([S+](C)[O-])cc2)c2oc3c(c2C)C(=O)C(=O)c2c-3ccc3c2CCCC3(C)C)oc2c1C(=O)C(=O)c1c-2ccc2c1CCCC2(C)C (stereo not given) | 10.3 |  |
|  | Cc1c(C(c2ccc(Cl)cc2)c2oc3c(c2C)C(=O)C(=O)c2c-3ccc3c2CCCC3(C)C)oc2c1C(=O)C(=O)c1c-2ccc2c1CCCC2(C)C | 1 |  |
| 480 | CC(CO)C1=C(O)C(=O)c2c(ccc3c2CCCC3(C)C)C1=O (stereo not given) | 59.2 | Dose-dependent effect |
|  | Cc1c(C(c2ccc(O)cc2)c2oc3c(c2C)C(=O)C(=O)c2c-3ccc3c2CCCC3(C)C)oc2c1C(=O)C(=O)c1c-2ccc2c1CCCC2(C)C | 15.2 |  |
|  | Cc1c(C(c2ccc(O)c(O)c2)c2oc3c(c2C)C(=O)C(=O)c2c-3ccc3c2CCCC3(C)C)oc2c1C(=O)C(=O)c1c-2ccc2c1CCCC2(C)C | -0.86 |  |
|  | Cc1coc2c1C(=O)C(=O)c1c-2ccc2c1CCCC2(C)C [TANSHINONE IIA] | 2.92 |  |
|  | Cc1c(Br)oc2c1C(=O)C(=O)c1c-2ccc2c1CCCC2(C)C | 4.24 |  |
| 260 | Cc1c(C(c2cccc(Cl)c2)c2oc3c(c2C)C(=O)C(=O)c2c-3ccc3c2CCCC3(C)C)oc2c1C(=O)C(=O)c1c-2ccc2c1CCCC2(C)C | 56 | Dose-dependent effect |
